The nature of test [1]: Inhibition of beta-hematin formation. It counts as functional.
Another test relates to Vero. The test is described as follows: Cytotoxicity against african green monkey Vero cells upto 23.8 […] by neutral dye assay. It counts as cell-based, Chlorocebus sabaeus. An outline of the steps:
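Vero monkey kidney cells were exposed to compound up to a highest concentration of 23.8, with viability read by neutral red uptake.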

The test system of another test is Leishmania donovani. The experiment in a line: Antileishmanial activity against Leishmania donovani promastigote by Alamar Blue assay. It is filed as functional, organism-based. (Resazurin is reduced to fluorescent resorufin, in cell work by metabolically active cells.)
Test [2] relates to Staphylococcus aureus. The test is described as follows: Antimicrobial activity against Staphylococcus aureus ATCC 29213 by CLSI method. It is filed as functional, organism-based.
Test [3] concerns Mycobacterium intracellulare. The test is described as follows: Antimicrobial activity against Mycobacterium intracellulare ATCC 23068 by Franzblau method. It is filed as functional, organism-based.
The subject of the next test is Escherichia coli. The test is described as follows: Antimicrobial activity against Escherichia coli ATCC 35218 by CLSI method. It counts as functional, organism-based.
The test system of a further test is Pseudomonas aeruginosa. The experiment in a line: Antimicrobial activity against Pseudomonas aeruginosa ATCC 27853 by CLSI method. It is filed as functional, organism-based. In a few lines: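 Antibacterial testing used CLSI/NCCLS broth dilution for aerobically growing bacteria, with 20 as the highest test concentration.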
Test [4] deals with Plasmodium falciparum. The experiment in a line: Antimalarial activity against chloroquine-resistant Plasmodium falciparum W2 assessed as plasmodial LDH activity. It counts as functional, organism-based.
The test system of test [5] is Plasmodium falciparum. The experiment in a line: Antimalarial activity against chloroquine-sensitive Plasmodium falciparum D6 assessed as plasmodial LDH activity. It is filed as functional, organism-based.
In test [6] the test system is Staphylococcus aureus. The experiment in a line: Antimicrobial activity against methicillin-resistant Staphylococcus aureus ATCC 43300 by CLSI method. It counts as functional, organism-based.
Another test deals with Cryptococcus neoformans. The experiment in a line: Antifungal activity against Cryptococcus neoformans. It is filed as functional, organism-based. An outline of the steps: (§1)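 Yeasts and A. fumigatus were tested by broth microdilution following the NCCLS antifungal standards. The highest test concentration was 20.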
The subject of test [7] is Candida albicans. The test is described as follows: Fungicidal activity against Candida albicans at 20 ug/ml. It is filed as functional, organism-based. In a few lines: (§2)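 Broth dilution antifungal testing followed the NCCLS reference method for yeasts, with 20 as the highest test concentration. MIC was the lowest concentration with no detectable growth. MFC was the lowest concentration killing the organism.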

In test [8] the test system is Candida albicans. The test is described as follows: Antifungal activity against Candida albicans at 20 ug/ml. It counts as functional, organism-based. In a few lines:
as §2

A further test deals with Aspergillus fumigatus. The test is described as follows: Antifungal activity against Aspergillus fumigatus. It is filed as functional, organism-based. In a few lines:
as §1

SMILES strings stand for the structures. ≈ marks a conversion by molar mass, not a printed value. Calls of active or inactive are those of the source.

The term IC50 denotes the concentration that inhibits the measured activity by half. The IC90 is the concentration needed for an effect of 90%. What is called MFC is the smallest concentration meeting the test's criterion for killing the fungus. Usually MIC stands for the smallest concentration in the dilution series that meets the test's criterion for growth inhibition.

Take `COc1cc(NC(C)CCCN)c2ncccc2c1` (stereo not given) [PRIMAQUINE]: the IC50 in test [1] is above 1000 µM; in the test with Vero, “Non-toxic”. The IC90 entry in the test with Leishmania donovani is “inactive”.

For `COc1cc(NC(C)CCCNC(=O)CC[C@H](NC(=O)[C@@H](N)CCCCN)C(=O)O)c2ncccc2c1` (stereo not given in full), the result (in the test with Staphylococcus aureus [2]; in [3]; in the test on Escherichia coli; in the test on Pseudomonas aeruginosa; with Staphylococcus aureus [6]) was inactive. In addition, the IC50 entry in the test with Plasmodium falciparum [4] was “Not Active”; in the test on Plasmodium falciparum [5], “Not Active”; in the test with Vero, “Non-toxic”; with Leishmania donovani it was “Not Active”. The IC90 result in the test on Leishmania donovani is “inactive”.

For the compound `COc1cc(NC(C)CCCNC(=O)C[C@@H](NC(=O)[C@H](N)CCCN)C(=O)O)c2ncccc2c1` (stereo not given in full), the outcome (in the test with Staphylococcus aureus [2]; in test [3]; in the test with Escherichia coli; in the test on Pseudomonas aeruginosa; in the test with Candida albicans [7]; with Candida albicans [8]) was inactive. Further, the outcome in the test with Aspergillus fumigatus and with Staphylococcus aureus [6] was inactive. Besides, the IC50 with Cryptococcus neoformans was 7 mg/L (≈ 14.3 µM); in test [1], above 1000 µM; in the test on Plasmodium falciparum [4], “Not Active”; with Plasmodium falciparum [5], “Not Active”; with Vero it was “Non-toxic”; with Leishmania donovani, “Not Active”. In the test with Cryptococcus neoformans, this compound had an MFC of 10 mg/L (≈ 20.5 µM). Moreover, inhibition of growth against Cryptococcus neoformans (MIC) required 10 mg/L (≈ 20.5 µM). Further, the IC90 entry with Leishmania donovani was “inactive”.

For `COc1cc(NC(C)CCCNC(=O)CC[C@H](NC(=O)[C@@H](N)CCCCN)C(=O)O)c2nc(C(C)(C)C)ccc2c1` (stereo not given in full), the outcome (with Staphylococcus aureus [2]; in test [3]; in the test with Escherichia coli; in the test on Pseudomonas aeruginosa; in the test with Candida albicans [7]; with Candida albicans [8]) was inactive. Moreover, the outcome in the test on Aspergillus fumigatus and with Staphylococcus aureus [6] was inactive. In addition, the IC50 in the test with Cryptococcus neoformans is 15 mg/L (≈ 26.2 µM); in test [1], above 1000 µM; in the test on Plasmodium falciparum [4], “Not Active”; in the test on Plasmodium falciparum [5], “Not Active”; with Vero, “Non-toxic”; with Leishmania donovani, “Not Active”. The MFC against Cryptococcus neoformans worked out at 20 mg/L (≈ 34.9 µM). In the test on Cryptococcus neoformans, this compound came in with an MIC of 20 mg/L (≈ 34.9 µM). In addition, the IC90 entry in the test on Leishmania donovani is “inactive”.

Consider `COc1cc(NC(C)CCCNC(=O)C[C@@H](NC(=O)[C@H](N)CCCCN)C(=O)O)c2nc(C(C)(C)C)ccc2c1` (stereo not given in full), for which the outcome (in the test on Staphylococcus aureus [2]; in test [3]; in the test on Escherichia coli; with Pseudomonas aeruginosa; with Staphylococcus aureus [6]) was inactive. For the same compound, the IC50 is above 1000 µM in test [1]; “Not Active” with Plasmodium falciparum [4]; “Not Active” in the test on Plasmodium falciparum [5]; “Non-toxic” in the test on Vero; “Not Active” with Leishmania donovani. Also, the IC90 entry with Leishmania donovani was “inactive”.

Consider `COc1cc(NC(C)CCCNC(=O)CC[C@@H](NC(=O)[C@H](N)CCCN)C(=O)O)c2ncccc2c1` (stereo not given in full), for which the outcome (in the test on Staphylococcus aureus [2]; in test [3]; with Escherichia coli; in the test on Pseudomonas aeruginosa; in the test with Staphylococcus aureus [6]) was inactive. Moreover, the IC50 was above 1000 µM in [1]; “Not Active” with Plasmodium falciparum [4]; “Not Active” in the test with Plasmodium falciparum [5]; “Non-toxic” with Vero; “Not Active” in the test on Leishmania donovani. Besides, in the test with Leishmania donovani, the IC90 entry was “inactive”.

For `COc1cc(NC(C)CCCNC(=O)NCCCC[C@H](N)C(=O)O)c2nc(C(C)(C)C)ccc2c1` (stereo not given in full), the result (with Staphylococcus aureus [2]; in test [3]; in the test with Escherichia coli; with Pseudomonas aeruginosa; with Staphylococcus aureus [6]) was inactive. Besides, the IC50 is above 1000 µM in test [1]; “Not Active” in the test on Plasmodium falciparum [4]; “Not Active” with Plasmodium falciparum [5]; “Non-toxic” in the test with Vero; “Not Active” in the test with Leishmania donovani. Also, the IC90 result in the test on Leishmania donovani was “inactive”.

For `COc1cc(NC(C)CCCNC(=O)CC[C@@H](NC(=O)[C@H](N)CCCN)C(=O)O)c2nc(C(C)(C)C)ccc2c1` (stereo not given in full), the outcome (with Staphylococcus aureus [2]; in test [3]; with Escherichia coli; in the test with Pseudomonas aeruginosa; in the test with Staphylococcus aureus [6]) was inactive. Besides, the IC50 in test [1] is above 1000 µM; in the test with Plasmodium falciparum [4] it was “Not Active”; in the test with Plasmodium falciparum [5] it was “Not Active”; in the test on Vero, “Non-toxic”; in the test on Leishmania donovani, “Not Active”. Further, the IC90 entry in the test with Leishmania donovani is “inactive”.

`N=C(N)c1ccc(OCCCCCOc2ccc(C(=N)N)cc2)cc1` [PENTAMIDINE] registered an IC90 with Leishmania donovani (Leishmania donovani) of 3.8 mg/L (≈ 11.2 µM).

For `COc1cc(NC(C)CCCNC(=O)CC[C@@H](NC(=O)[C@H](N)CCCNC(=N)N)C(=O)O)c2ncccc2c1` (stereo not given in full), the result (in the test with Staphylococcus aureus [2]; in [3]; with Escherichia coli; in the test with Pseudomonas aeruginosa; in the test with Staphylococcus aureus [6]) was inactive. The IC50 in test [1] is above 1000 µM; with Plasmodium falciparum [4] it was “Not Active”; in the test on Plasmodium falciparum [5], “Not Active”; in the test with Vero it was “Non-toxic”; in the test on Leishmania donovani it was “Not Active”. In the test on Leishmania donovani, the IC90 entry is “inactive”.

`COc1cc(NC(C)CCCNC(=O)CC[C@@H](NC(=O)[C@H](N)CCCNC(=N)N)C(=O)O)c2nc(C(C)(C)C)ccc2c1` (stereo not given in full): the result (in the test on Staphylococcus aureus [2]; in [3]; in the test with Escherichia coli; in the test with Pseudomonas aeruginosa; in the test on Staphylococcus aureus [6]) was inactive. The IC50 in [1] was above 1000 µM; in the test with Plasmodium falciparum [4], “Not Active”; with Plasmodium falciparum [5] it was “Not Active”; in the test with Vero, “Non-toxic”; in the test on Leishmania donovani, “Not Active”. The IC90 result in the test on Leishmania donovani was “inactive”.

As to `COc1cc(NC(C)CCCNC(=O)CC[C@H](NC(=O)[C@@H](N)CCCN)C(=O)O)c2ncccc2c1` (stereo not given in full), the outcome (in the test with Staphylococcus aureus [2]; in test [3]; in the test on Escherichia coli; with Pseudomonas aeruginosa; in the test on Staphylococcus aureus [6]) was inactive. Besides, the IC50 in [1] was above 1000 µM; with Plasmodium falciparum [4] it was “Not Active”; in the test with Plasmodium falciparum [5], “Not Active”; in the test with Vero, “Non-toxic”; in the test on Leishmania donovani it was “Not Active”. For the same compound, the IC90 result in the test with Leishmania donovani is “inactive”.

For the compound `COc1cc(NC(C)CCCN)c2nc(C(C)(C)C)ccc2c1` (stereo not given), the IC50 in test [1] amounted to 2.9 µM.

`COc1cc(NC(C)CCCNC(=O)NCCC[C@@H](N)C(=O)O)c2ncccc2c1` (stereo not given in full): the outcome (with Staphylococcus aureus [2]; in test [3]; with Escherichia coli; with Pseudomonas aeruginosa; in the test with Staphylococcus aureus [6]) was inactive. Further, the IC50 in [1] is above 1000 µM; in the test on Plasmodium falciparum [4], “Not Active”; in the test on Plasmodium falciparum [5] it was “Not Active”; in the test with Vero, “Non-toxic”; with Leishmania donovani, “Not Active”. In addition, in the test on Leishmania donovani, the IC90 entry was “inactive”.

With `COc1cc(NC(C)CCCNC(=O)CC[C@@H](NC(=O)[C@H](N)CCCCN)C(=O)O)c2ncccc2c1` (stereo not given in full), the result (with Staphylococcus aureus [2]; in test [3]; with Escherichia coli; in the test with Pseudomonas aeruginosa; in the test with Staphylococcus aureus [6]) was inactive. In addition, the IC50 in test [1] is above 1000 µM; in the test on Plasmodium falciparum [4] it was “Not Active”; in the test with Plasmodium falciparum [5] it was “Not Active”; in the test with Vero it was “Non-toxic”; in the test on Leishmania donovani (Leishmania donovani, read-out: IC50), 20.1 mg/L (≈ 38.9 µM). The compound further yielded an IC90 in the test with Leishmania donovani (Leishmania donovani) of 36 mg/L (≈ 69.7 µM).

In the case of `COc1cc(NC(C)CCCNC(=O)NCCCC[C@H](N)C(=O)O)c2ncccc2c1` (stereo not given in full), the result (with Staphylococcus aureus [2]; in [3]; in the test with Escherichia coli; with Pseudomonas aeruginosa; with Staphylococcus aureus [6]) was inactive. For the same compound, the concentration for half-maximal inhibition (IC50) in test [1] is above 1000 µM; in the test on Plasmodium falciparum [4] it was “Not Active”; in the test with Plasmodium falciparum [5] it was “Not Active”; with Vero, “Non-toxic”; with Leishmania donovani it was “Not Active”. In addition, the IC90 entry in the test on Leishmania donovani is “inactive”.

`O=C(O)c1cn(C2CC2)c2cc(N3CCNCC3)c(F)cc2c1=O` [CIPROFLOXACIN] came in with an MIC in [3] of 0.63 mg/L (≈ 1.9 µM).

As to `COc1cc(NC(C)CCCNC(=O)C[C@H](NC(=O)[C@@H](N)CCCN)C(=O)O)c2ncccc2c1` (stereo not given in full), the result (in the test on Staphylococcus aureus [2]; in test [3]; with Escherichia coli; in the test on Pseudomonas aeruginosa; with Staphylococcus aureus [6]) was inactive.

For the origin of these results see ChEMBL document CHEMBL2021883, “Amino acid, dipeptide and pseudodipeptide conjugates of ring-substituted 8-aminoquinolines: synthesis and evaluation of anti-infective, β-haematin inhibition and cytotoxic activities” (Eur J Med Chem, 2012).
